Published values collected from several papers.
Target: NT-3 growth factor receptor (NTRK3, Homo sapiens, UniProt Q16288)

SMILES | read-out | mode | method | tested at | endpoint | result
O=C1Nc2ccc(Cl)cc2C1=Cc1cc(Cl)c(O)c(Cl)c1 | cell-free assay |  |  | 0.5 µM | remaining signal | 44.8%
Cc1c(C(=O)O)cc(-c2ccc(C3CCNCC3)cc2)c2ccc(-c3ccc(C(F)(F)F)cc3)cc12 | cell-free assay |  | competition with immobilised ligand | 1 µM | remaining binding | 100%
Cc1ccc(C(=O)Nc2ccc(CN3CCN(C)CC3)c(C(F)(F)F)c2)cc1C#Cc1cnc2cccnn12 | cell-free assay |  |  | 23.5 nM | remaining signal | 26%
O=C(Nc1cccc(C(=O)Nc2ccc3[nH]ncc3c2)c1)Nc1ccccc1Cl | enzyme activity | inhibitor | FRET | 1 µM | inhibition | 27.4%
CCCCN(CCCC)C(=O)CN1C[C@H](c2cc(OC)c3c(c2)OCO3)[C@@H](C(=O)O)[C@@H]1CC(C)(C)CCC | cell-free assay |  | competition with immobilised ligand | 1 µM | remaining binding | 50.5%
COc1cc2ncnc(Nc3ccc(F)c(Cl)c3)c2cc1OCCCN1CCOCC1 | cell-free assay |  |  | 0.5 µM | remaining signal | 103%
Cc1ccc(NC(=O)c2ccc(C)c(C(F)(F)F)c2)cc1C#Cc1nn(C2CCC(O)CC2)c2ncnc(N)c12 (stereo not shown) | cell-free assay |  |  | 10 µM | remaining signal | 17%
CN(C)C(=O)Cn1cc(-c2nc([C@@](C)(c3ccc(-c4cnc(N)nc4)cc3)C3CC3)no2)cn1 | cell-free assay |  | competition with immobilised ligand | 1 µM | remaining binding | 92%
CC(C)(C)c1nc2c(s1)c1nc(N)ncc1c1ccc(NS(=O)(=O)c3c(F)cccc3F)c(F)c12 | enzyme activity | inhibitor | radiometric | 1 µM | remaining activity | 82%
C[C@@]1(Cc2ccc(C#N)cc2)C(=O)N(c2cc(Cl)cc(Cl)c2)c2ncc(C(=O)NC3(c4nc(C5CCC5)no4)CC3)n21 | cell-free assay |  | competition with immobilised ligand | 1 µM | remaining binding | 100%
O=C(Nc1ccc2[nH]ncc2c1)c1cccc(NC(=S)Nc2ccc(F)cc2F)c1 | enzyme activity | inhibitor | FRET | 1 µM | inhibition | 12.5%
Cc1sc(C(=O)NC2COC2)cc1-n1cc(NC(=O)Nc2c(F)cccc2Cl)cn1 | enzyme activity | inhibitor |  | 10 µM | remaining activity | 86%
O=C(Nc1cccc(Cl)c1)Nc1cccc(C(=O)Nc2ccc3[nH]ncc3c2)c1 | enzyme activity | inhibitor | FRET | 1 µM | inhibition | 19.7%
N#CCCc1ccc2c(c1)-c1[nH]c3ccc([N+](=O)[O-])cc3c1CC(=O)N2 | cell-free assay |  |  | 0.5 µM | remaining signal | 61.2%
CN1CCN(c2ccc(C(=O)Nc3n[nH]c4ccc(Cc5cc(F)cc(F)c5)cc34)c(NC3CCOCC3)c2)CC1 | enzyme activity | inhibitor | FRET | 1 µM | inhibition | 99.8%
COc1cc(Cl)c(C(=O)N[C@@H](CN[C@H]2CC[C@@H](N)CC2)Cc2ccc(C#N)cc2)cc1-c1ccc(CN[C@H](C)c2ccc(C)cc2)o1 | enzyme activity | inhibitor |  | 1 µM | remaining activity | 96%
O=C(Nc1ccccc1)Nc1cccc(C(=O)Nc2ccc3[nH]ncc3c2)c1 | enzyme activity | inhibitor | FRET | 1 µM | inhibition | 12.7%
Clc1ccc(Nc2nnc(Cc3ccncc3)c3ccccc23)cc1 | cell-free assay |  |  | 0.5 µM | remaining signal | 92.7%
O=C(Nc1cnn(-c2csc(C(=O)NC3COC3)c2)c1)Nc1c(F)cccc1Cl | enzyme activity | inhibitor |  | 5 µM | remaining activity | 38.6%
Cc1c[nH]c2nccc(Oc3c(F)cc(Nc4cc(Cl)nc(N)n4)cc3F)c12 | cell-free assay |  | competition with immobilised ligand | 0.1 µM | remaining binding | 86%
O=C(Nc1ccc2[nH]ncc2c1)c1cccc(NC(=S)Nc2cc(C(F)(F)F)cc(C(F)(F)F)c2)c1 | enzyme activity | inhibitor | FRET | 1 µM | inhibition | 11.8%
O=C(NC[C@@H]1[C@H]2CN(C(=O)OCc3cc(C(F)(F)F)cc(C(F)(F)F)c3)C[C@@H]12)c1ccc2[nH]nnc2c1 | cell-free assay |  | competition with immobilised ligand | 1 µM | remaining binding | 91%
O=C(Nc1cnn2ccc(N3CCC[C@@H]3c3cc(F)ccc3F)nc12)N1CC[C@H](O)C1 | enzyme activity | inhibitor | FRET | 1 µM | inhibition | 100%
N#CC1(c2ccccn2)CCN(Cc2cc(C(=O)N3CCCC3)c(=O)n3ccccc23)CC1 | cell-free assay |  | competition with immobilised ligand | 1 µM | remaining binding | 100%
O=C(Nc1cccc(C(=O)Nc2ccc3[nH]ncc3c2)c1)Nc1ccccc1F | enzyme activity | inhibitor | FRET | 1 µM | inhibition | 26.3%
